Measured values: ChEMBL document CHEMBL1151782, “Evaluation of new migrastatin and dorrigocin congeners unveils cell migration inhibitors with dramatically improved potency” (Bioorg Med Chem Lett, 2008)

What was measured:
MDA-MB-231 [1] = assay: Cytotoxicity against human MDA-MB-231 cells; format: functional, cell-based
MDA-MB-231 [2] = assay: Inhibition of human MDA-MB-231 cell migration after 4 days by scratch wound healing assay; format: functional, cell-based; conditions: MDA-MB-231, 96 h
In short: (§1)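 Wounds were scratched through confluent cell monolayers with a floating pin tool, then compounds were added at concentrations chosen to avoid cytotoxicity. Plates were incubated 4 days at 37°C, then fixed and stained. Fluorescence in the wound area quantified wound closure, and IC50 for inhibition of wound healing was reported.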

4T1 [3] = assay: Inhibition of cell migration of mouse 4T1 cells after 4 days by scratch wound healing assay; format: functional, cell-based; conditions: 4T1, 96 h; in short: as §1
4T1 [4] = assay: Cytotoxicity against […] cells; format: functional, cell-based
[5] = Metabolic stability in mouse plasma assessed as half life; format: ADME, cell-free

Row | Compound | IC50 (MDA-MB-231 [2]) [µM] | IC50 (4T1 [3]) [µM] | IC50 (MDA-MB-231 [1]) [µM] | IC50 (4T1 [4]) [µM] | half-life [5] [min]
1 | C/C1=C/[C@@H](C)[C@H](O)[C@@H](O)/C=C/CC/C=C/C(=O)O[C@@H]1[C@H](C)C(=O)CCCC1CC(=O)NC(=O)C1 | > 100 | > 100 | > 100 | 44 | 
2 | CO[C@H]1/C=C/CC/C=C/C(=O)O[C@H]([C@H](C)C(=O)C[C@H](O)CC2CC(=O)NC(=O)C2)/C(C)=C\[C@@H](C)[C@@H]1O | 1.8 | 1.8 | 5.2 | 5.3 | 
3 | C/C1=C/[C@@H](C)C[C@@H](O)/C=C/CC/C=C/C(=O)O[C@@H]1[C@H](C)C(=O)C[C@H](O)CC1CC(=O)NC(=O)C1 | > 100 | > 100 | 13 | 10 | 
4 | C/C1=C/[C@@H](C)[C@H](O)[C@@H](O)/C=C/CC/C=C/C(=O)O[C@@H]1[C@H](C)C(=O)/C=C/CC1CC(=O)NC(=O)C1 | > 100 | > 100 | 29 | 32 | 
5 | C/C1=C/[C@@H](C)[C@H](O)C/C=C/CC/C=C/C(=O)O[C@@H]1[C@H](C)C(=O)C[C@H](O)CC1CC(=O)NC(=O)C1 | > 100 | > 100 | > 100 | > 100 | 
6 | CO[C@@H](/C=C/CC/C=C/C(=O)O)[C@@H](O)[C@H](C)/C=C(\C)[C@H](O)[C@H](C)C(=O)CCCC1CC(=O)NC(=O)C1 [DORRIGOCIN A] | > 100 | > 100 | > 100 | > 100 | 
7 | CO[C@@H](/C=C/CC/C=C/C(=O)O)[C@@H](O)[C@H](C)[C@@H](O)/C(C)=C/[C@H](C)C(=O)C[C@H](O)CC1CC(=O)NC(=O)C1 | > 100 | > 100 | > 100 | > 100 | 
8 | C/C1=C/[C@@H](C)[C@H](O)C/C=C/CC/C=C/C(=O)O[C@@H]1[C@H](C)C(=O)CCCC1CC(=O)NC(=O)C1 | > 100 | > 100 | > 100 | > 100 | 
9 | C/C(=C\[C@@H](C)[C@H](O)[C@@H](O)/C=C/CC/C=C/C(=O)O)[C@H](O)[C@H](C)C(=O)CCCC1CC(=O)NC(=O)C1 | > 100 | > 100 | > 100 | > 100 | 
10 | CO[C@@H](/C=C/CC/C=C/C(=O)O)[C@@H](O)[C@H](C)C(O)/C(C)=C/[C@H](C)C(=O)CCCC1CC(=O)NC(=O)C1 (stereo partly drawn) | > 100 | > 100 | > 100 | > 100 | 
11 | CO[C@@H](/C=C/CC/C=C/C(=O)O)[C@@H](O)[C@H](C)/C=C(\C)[C@@H](O)[C@H](C)C(=O)CCCC1CC(=O)NC(=O)C1 | > 100 | > 100 | > 100 | > 100 | 
12 | CO[C@H]1/C=C/CC/C=C/C(=O)O[C@H]([C@H](C)C(=O)/C=C/CC2CC(=O)NC(=O)C2)/C(C)=C\[C@@H](C)[C@@H]1O | > 100 | > 100 | > 100 | > 100 | 
13 | C/C1=C/[C@@H](C)CC/C=C/CC/C=C/C(=O)O[C@@H]1[C@H](C)C(=O)C[C@H](O)CC1CC(=O)NC(=O)C1 | 0.07 | > 0.33 | 1 | 0.98 | 
14 | C/C(=C\[C@@H](C)CC/C=C/CC/C=C/C(=O)O)[C@H](O)[C@H](C)C(=O)C[C@H](O)CC1CC(=O)NC(=O)C1 | > 100 | > 100 | > 100 | > 100 | 
15 | CO[C@H]1/C=C/CC/C=C/C(=O)O[C@H]([C@H](C)C(=O)CCCC2CC(=O)NC(=O)C2)/C(C)=C\[C@@H](C)[C@@H]1O [MIGRASTATIN] | 17 | 14 | 4.6 | 5.8 | 5

Continued, in another order:

Row | IC50 (MDA-MB-231 [2]) [µM] | IC50 (4T1 [3]) [µM] | Compound | IC50 (MDA-MB-231 [1]) [µM] | IC50 (4T1 [4]) [µM] | half-life [5] [min]
16 | > 100 | > 100 | C/C(=C\[C@@H](C)[C@H](O)C/C=C/CC/C=C/C(=O)O)[C@@H](O)[C@H](C)C(=O)CCCC1CC(=O)NC(=O)C1 | > 100 | > 100 | 
17 | > 100 | > 100 | CO[C@@H](/C=C/CC/C=C/C(=O)O)[C@@H](O)[C@H](C)/C=C(\C)[C@H](O)[C@H](C)C(=O)C[C@H](O)CC1CC(=O)NC(=O)C1 | > 100 | 20 | 
18 | > 100 | > 100 | C/C(=C\[C@H](C)C(=O)CCCC1CC(=O)NC(=O)C1)[C@H](O)[C@@H](C)[C@H](O)C/C=C/CC/C=C/C(=O)O | > 100 | > 100 | 
19 | > 100 | > 100 | C/C(=C\[C@@H](C)[C@H](O)C/C=C/CC/C=C/C(=O)O)[C@H](O)[C@H](C)C(=O)CCCC1CC(=O)NC(=O)C1 | > 100 | > 100 | 
20 | > 100 | > 100 | C/C(=C\[C@H](C)C(=O)CCCC1CC(=O)NC(=O)C1)[C@H](O)[C@@H](C)[C@H](O)[C@@H](O)/C=C/CC/C=C/C(=O)O | > 100 | > 100 | 
21 | > 100 | > 100 | C/C1=C/[C@@H](C)[C@H](O)C/C=C/CC/C=C/C(=O)O[C@@H]1[C@H](C)C(=O)/C=C/CC1CC(=O)NC(=O)C1 | > 100 | 8.5 | 
22 | > 100 | > 100 | C/C(=C\[C@@H](C)CC/C=C/CC/C=C/C(=O)O)[C@@H](O)[C@H](C)C(=O)C[C@H](O)CC1CC(=O)NC(=O)C1 | > 100 | 81 | 
23 | > 100 | > 100 | C/C(=C\[C@@H](C)[C@H](O)[C@@H](O)/C=C/CC/C=C/C(=O)O)[C@@H](O)[C@H](C)C(=O)CCCC1CC(=O)NC(=O)C1 | > 100 | > 100 | 
